Here are results for 2 molecules from PMC6176371 (Oncology Letters, 2018).

The term IC50 denotes the midpoint of a concentration-inhibition curve.

“Also recorded” adds a separate entry of the source. Where two headings read alike, the source gives them in different places. A value given as a limit tells only on which side of the number the result lay.

For one data set, the target named is CYP2C19 (Homo sapiens, UniProt P33261). To be noted: CYP2C19, S-mephenytoin4′-hydroxylation, human liver microsomes. For orientation: Liver microsomes are vesicles of endoplasmic reticulum, rich in cytochrome P450 enzymes.
The target in the next data set is CYP2D6 (Homo sapiens, UniProt P10635). The data set is described as follows: CYP inhibition in pooled human liver microsomes, CYP2D6. It is filed as biochemical. The following applies: CYP2D6, Dextromethorphandextrorphan.
The nature of data set [1]: Pharmacokinetic study, oral and i.v. administration. It is filed as in vivo, SD rats. The method in brief:
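Adult male SD rats got a single 10 mg/kg dose by tail-vein injection or oral gavage. Blood was drawn from three rats predose and at 0.083–24 h; plasma was frozen at −80°C. Plasma was deproteinized with methanol containing 250 nM internal standard for LC/MS/MS. PK parameters came from a noncompartmental i.v.-bolus model.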

Another data set deals with T1, CYP2C8 (Homo sapiens, UniProt P10632).
T1 sequence (P10632 1-490): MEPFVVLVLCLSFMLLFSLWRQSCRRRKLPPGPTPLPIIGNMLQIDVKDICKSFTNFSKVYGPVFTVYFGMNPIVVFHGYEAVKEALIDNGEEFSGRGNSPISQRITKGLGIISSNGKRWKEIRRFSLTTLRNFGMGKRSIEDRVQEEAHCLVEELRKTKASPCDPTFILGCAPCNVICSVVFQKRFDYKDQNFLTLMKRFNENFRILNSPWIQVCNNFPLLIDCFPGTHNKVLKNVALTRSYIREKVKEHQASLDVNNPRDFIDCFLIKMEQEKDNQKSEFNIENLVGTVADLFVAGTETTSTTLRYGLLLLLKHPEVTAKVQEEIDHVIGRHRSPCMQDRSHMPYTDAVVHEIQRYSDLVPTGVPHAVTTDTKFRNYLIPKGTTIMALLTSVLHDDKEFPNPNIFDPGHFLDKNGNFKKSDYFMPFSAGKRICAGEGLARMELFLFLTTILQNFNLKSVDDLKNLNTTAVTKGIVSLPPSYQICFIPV
The data set is described as follows: CYP inhibition in pooled human liver microsomes, CYP2C8. It is filed as biochemical. To be noted: CYP2C8, Amodiaquine N-deethylation.

The target of another data set is T2, CYP2B6 (Homo sapiens, UniProt P20813).
T2 sequence (P20813 1-491): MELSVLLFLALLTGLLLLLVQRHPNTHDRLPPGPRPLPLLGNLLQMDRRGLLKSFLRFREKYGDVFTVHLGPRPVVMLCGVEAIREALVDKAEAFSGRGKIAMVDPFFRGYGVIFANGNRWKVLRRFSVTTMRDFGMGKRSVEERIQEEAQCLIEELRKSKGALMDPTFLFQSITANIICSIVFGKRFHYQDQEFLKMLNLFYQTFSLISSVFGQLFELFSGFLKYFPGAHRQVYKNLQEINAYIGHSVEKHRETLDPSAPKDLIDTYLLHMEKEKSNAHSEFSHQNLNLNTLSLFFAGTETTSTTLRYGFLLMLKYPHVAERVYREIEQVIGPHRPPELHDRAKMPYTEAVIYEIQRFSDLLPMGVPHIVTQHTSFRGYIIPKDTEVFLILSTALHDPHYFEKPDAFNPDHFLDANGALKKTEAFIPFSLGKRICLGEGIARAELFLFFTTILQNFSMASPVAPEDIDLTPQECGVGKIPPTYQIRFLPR
Description: CYP inhibition in pooled human liver microsomes, CYP2B6. It is filed as biochemical. The following applies: CYP2B6, Bupropion hydroxylation.

Another data set has as its system heart tissues. The data set is described as follows: TUNEL assay of heart tissues. The data set is classed as in vivo. The following applies: male and female Balb/c mice. The method in brief: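 Heart tissue came from the 3-week mouse study: vehicle; test compound 100 mg/kg gavage twice weekly; ADM 20 mg/kg i.p. on day 6; combination. Paraffin sections (4 µm) were stained with an in situ TUNEL kit, and positive cells were counted in three random fields per slide by light microscopy. Percent apoptotic cells was compared by one-way ANOVA with Dunnett's test.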

A further data set relates to Balb/c mice. Description: Maximum tolerant dosage, single high-dose PPD12. The data set is classed as in vivo. The following applies: 1 g/kg PPD12. In a few lines:
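Single oral gavage of test compound at 1 g/kg to Balb/c mice to assess tolerability of a single high dose.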

Another data set deals with T3, CYP1A2 (Homo sapiens, UniProt P05177).
T3 sequence (P05177 1-516): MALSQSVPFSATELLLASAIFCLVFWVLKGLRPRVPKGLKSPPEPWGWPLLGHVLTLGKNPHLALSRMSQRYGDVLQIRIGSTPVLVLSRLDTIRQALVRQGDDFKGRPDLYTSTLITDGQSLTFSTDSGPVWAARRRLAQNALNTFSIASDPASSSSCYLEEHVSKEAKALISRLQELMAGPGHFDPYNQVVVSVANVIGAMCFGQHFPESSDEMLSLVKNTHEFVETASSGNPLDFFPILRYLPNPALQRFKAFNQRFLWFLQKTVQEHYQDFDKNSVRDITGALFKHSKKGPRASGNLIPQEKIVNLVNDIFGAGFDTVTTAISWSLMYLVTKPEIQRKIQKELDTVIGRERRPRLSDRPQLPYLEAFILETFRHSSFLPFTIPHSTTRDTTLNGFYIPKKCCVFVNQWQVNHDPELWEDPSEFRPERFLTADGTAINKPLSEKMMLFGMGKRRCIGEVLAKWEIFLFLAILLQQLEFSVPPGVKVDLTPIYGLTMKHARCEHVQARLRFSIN
Description: CYP inhibition in pooled human liver microsomes, CYP1A2. The data set is classed as biochemical.

Another data set addresses CYP2C9 (Homo sapiens, UniProt P11712). The data set is described as follows: CYP inhibition in pooled human liver microsomes, CYP2C9. It is filed as biochemical.
The next data set has as its target CYP3A4 (Homo sapiens, UniProt P08684). The data set is described as follows: CYP inhibition in pooled human liver microsomes, CYP3A4. It is filed as biochemical.
For the next data set, the system named is KB cells. Description: cells. It is filed as cell-based. To be noted: Homo sapiens, read-out: IC50 ± SD.
The test system of a further data set is KB/VCR cells. The data set is described as follows: cells. To be noted: Homo sapiens, read-out: IC50 ± SD. The data set is classed as cell-based.

Chain of CYP3A4 (P08684 whole entry): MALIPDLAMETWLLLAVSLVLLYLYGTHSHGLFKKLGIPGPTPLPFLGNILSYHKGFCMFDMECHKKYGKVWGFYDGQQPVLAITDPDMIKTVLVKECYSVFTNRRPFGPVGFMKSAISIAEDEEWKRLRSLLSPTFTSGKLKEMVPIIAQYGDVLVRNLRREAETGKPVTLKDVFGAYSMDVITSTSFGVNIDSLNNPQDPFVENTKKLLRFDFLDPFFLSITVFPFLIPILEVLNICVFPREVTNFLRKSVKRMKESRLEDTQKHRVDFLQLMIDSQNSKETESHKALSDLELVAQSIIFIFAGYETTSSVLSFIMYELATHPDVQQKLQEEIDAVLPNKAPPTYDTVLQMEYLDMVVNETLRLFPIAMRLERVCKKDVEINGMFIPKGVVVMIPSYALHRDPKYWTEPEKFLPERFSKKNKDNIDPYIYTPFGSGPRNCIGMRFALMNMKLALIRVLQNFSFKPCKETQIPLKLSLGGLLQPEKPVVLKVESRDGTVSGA
Chain of CYP2C9 (P11712 whole entry): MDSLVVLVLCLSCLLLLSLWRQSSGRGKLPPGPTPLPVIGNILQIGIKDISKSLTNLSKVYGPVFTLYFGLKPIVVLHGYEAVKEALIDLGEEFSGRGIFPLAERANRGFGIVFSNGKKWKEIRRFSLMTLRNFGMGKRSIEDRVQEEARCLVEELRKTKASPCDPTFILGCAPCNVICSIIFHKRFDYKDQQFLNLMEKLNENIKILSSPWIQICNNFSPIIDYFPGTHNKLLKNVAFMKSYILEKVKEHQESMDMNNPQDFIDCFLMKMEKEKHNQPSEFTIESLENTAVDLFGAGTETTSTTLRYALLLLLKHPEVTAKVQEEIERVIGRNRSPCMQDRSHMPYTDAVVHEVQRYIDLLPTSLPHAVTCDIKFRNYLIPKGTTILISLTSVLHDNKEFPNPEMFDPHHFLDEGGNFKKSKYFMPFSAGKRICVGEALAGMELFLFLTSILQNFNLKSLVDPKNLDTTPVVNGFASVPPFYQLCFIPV
Chain of CYP2D6 (P10635 whole entry): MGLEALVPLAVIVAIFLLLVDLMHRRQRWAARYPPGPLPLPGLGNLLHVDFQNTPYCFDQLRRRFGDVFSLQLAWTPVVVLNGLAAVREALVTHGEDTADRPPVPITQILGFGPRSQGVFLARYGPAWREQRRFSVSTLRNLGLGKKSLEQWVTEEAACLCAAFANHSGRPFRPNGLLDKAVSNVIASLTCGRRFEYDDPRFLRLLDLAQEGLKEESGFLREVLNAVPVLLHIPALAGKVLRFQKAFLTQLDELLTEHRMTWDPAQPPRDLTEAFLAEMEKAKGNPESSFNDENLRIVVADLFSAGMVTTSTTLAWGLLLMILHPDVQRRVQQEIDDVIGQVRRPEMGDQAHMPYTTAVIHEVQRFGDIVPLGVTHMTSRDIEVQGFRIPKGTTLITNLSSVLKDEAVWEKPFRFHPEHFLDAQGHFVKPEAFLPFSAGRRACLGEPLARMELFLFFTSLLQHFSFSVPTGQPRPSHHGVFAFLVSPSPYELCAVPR
Chain of CYP2C19 (P33261 whole entry): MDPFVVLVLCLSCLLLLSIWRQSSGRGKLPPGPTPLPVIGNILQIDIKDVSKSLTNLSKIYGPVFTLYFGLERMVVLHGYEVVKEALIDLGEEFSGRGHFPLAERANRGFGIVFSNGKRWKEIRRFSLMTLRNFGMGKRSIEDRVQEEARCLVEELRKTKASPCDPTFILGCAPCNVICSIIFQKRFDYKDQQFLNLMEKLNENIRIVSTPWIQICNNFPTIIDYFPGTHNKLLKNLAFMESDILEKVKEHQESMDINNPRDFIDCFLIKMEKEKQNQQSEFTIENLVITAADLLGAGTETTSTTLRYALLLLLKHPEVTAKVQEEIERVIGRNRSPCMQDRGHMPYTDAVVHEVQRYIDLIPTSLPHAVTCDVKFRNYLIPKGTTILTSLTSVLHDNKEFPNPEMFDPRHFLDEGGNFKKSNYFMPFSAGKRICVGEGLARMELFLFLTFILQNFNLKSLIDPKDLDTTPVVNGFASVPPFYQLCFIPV

For `CC1(C)[C@@H](O)CC[C@]2(C)[C@H]3C[C@@H](O)[C@@H]4[C@@H]([C@@](C)(O)CCCNCc5ccccc5)CC[C@@]4(C)[C@]3(C)CC[C@@H]12` [PPD12], the IC50 at CYP2C19 is 15000 nM; at CYP2D6, 11800 nM; on CYP2C8, 9570 nM; on CYP2B6, 2210 nM; at CYP1A2 (CYP1A2, Phenacetin 0-deethylation), over 33000 nM; against CYP2C9 (CYP2C9, Diclofenac4′-hydroxylation) it was over 33000 nM. Also, the IC50 turned out to be 1030 nM at CYP3A4 (CYP3A4, Midazolam 1′-hydroxylation) and 8430 nM at CYP3A4 (CYP3A4, Testosterone 6-β-hydroxylation). The oral absolute bioavailability in data set [1] (male SD rats, 10 mg/kg oral vs i.v.) came out at 114.41±22.24%. Also, the “bioavailability by oral administration” value in data set [1] (mouse model (so in the source)) was about 100%. The “apoptotic cells in heart tissues (TUNEL) compared to the control group” value in the data set on heart tissues is “no obvious difference in apoptotic cells”. In addition, the “lethal effects / tolerability of a single high dosage” value with Balb/c mice is given as “did not observe any lethal effects; also recorded: well tolerated”. At CYP1A2 (at 33 µM), the “inhibition of CYP1A2-mediated phenacetin 0-deethylation” value was “negligible inhibition”. For the same molecule, at CYP2C9 (at 33 µM), the “inhibition of CYP2C9-mediated diclofenac4′-hydroxylation” value is listed as “negligible inhibition”.
As for `COc1cccc2c1C(=O)c1c(O)c3c(c(O)c1C2=O)C[C@@](O)(C(=O)CO)C[C@@H]3O[C@H]1C[C@H](N)[C@H](O)[C@H](C)O1` [ADM, Adriamycin], the IC50 with KB cells (24 h) was determined as 2380 nM; in the data set on KB cells (48 h) it was 390 nM; in the data set on KB cells (72 h), 71.3 nM; in the data set on KB cells (96 h), 35.1 nM; in the data set on KB/VCR cells (24 h), 151000 nM; in the data set with KB/VCR cells (48 h) it was 4780 nM. Further, the IC50 with KB/VCR cells (72 h) amounted to 1520 nM; in the data set with KB/VCR cells (96 h), 1190 nM. For the same molecule, the “apoptotic cells in heart tissues (TUNEL) compared to the control group” value in the data set on heart tissues is reported as “significant increase in apoptosis”.
